The record followed here is ChEMBL document CHEMBL1148632, “Discovery of a novel family of SARS-CoV protease inhibitors by virtual screening and 3D-QSAR studies” (J Med Chem, 2006).

The target in this test is Replicase polyprotein 1a (Severe acute respiratory syndrome-related coronavirus, UniProt P0C6U8). Nature of the test: Inhibition of SARS coronavirus 3C-like protease. An outline of the steps: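 Recombinant SARS-CoV 3CLpro (pET32Xa/LIC construct) at 50 nM with 6 µM fluorogenic peptide Dabcyl-KTSAVLQ-SGFRKME-Edans in 20 mM Bis-Tris pH 7.0 at 25 °C. Cleavage read as fluorescence increase (ex 355, em 538 nm). Initial velocities plotted against inhibitor concentration; IC50 fitted with A[I] = A[0]×(1 − [I]/([I]+IC50)).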

The IC50 is the concentration that gives 50% inhibition. Take `Cn1nc(-c2ccc(-c3ccnc(SCC(=O)Nc4ccc(Cl)cc4)n3)s2)cc1C(F)(F)F`: the half-inhibitory concentration (IC50) (read-out: IC50) is 10 µM.

On to `CCC(Sc1nc(O)c(C#N)c(-c2cccc(OC)c2)n1)C(=O)Nc1ccc(C(C)=O)cc1` (centres undefined), for which, for the setting “read-out: IC50”, the half-inhibitory concentration (IC50) turned out to be 60 µM.

Take `COc1cccc(-c2nc(SCC(=O)Nc3ccc(S(N)(=O)=O)cc3)[nH]c(=O)c2C#N)c1`: the IC50 (read-out: IC50) came out at 40 µM.

Turning to `COc1cccc(-c2nc(SCC(=O)Nc3ccc(C(C)=O)cc3)[nH]c(=O)c2C#N)c1`, the IC50 (read-out: IC50) was 60 µM.

With `CC(C)c1ccc(NC(=O)CSc2nccc(-c3csc(COc4ccccc4Cl)n3)n2)cc1`, the IC50 (read-out: IC50) was 200 µM.

As for `CSc1sc(-c2nc(C)cs2)c(C)c1-c1ccnc(SCC(=O)Nc2ccc(Cl)cc2)n1`, under “read-out: IC50”, the IC50 turned out to be 11 µM.

Turning to `CCOC(=O)c1cnc(SCC(=O)Nc2ccc([N+](=O)[O-])cc2)nc1N`, where the note is “read-out: IC50”, the IC50 is 250 µM.

`COc1ccc(NC(=O)CSc2nc(O)cc(-c3ccccc3)n2)cc1OC`: the 50% inhibitory concentration (IC50) (read-out: IC50) turned out to be 45 µM.

On to `CC(C)(C)c1ccc(NC(=O)CSc2nc(C3CCCCC3)c(C#N)c(=O)[nH]2)cc1`, for which the IC50 (read-out: IC50) was 350 µM.

In the case of `COC(OC)c1cc(O)nc(SCC(=O)Nc2ccc(C(F)(F)F)cc2)n1`, the IC50 (read-out: IC50) is 200 µM.

Take `O=C(CSc1nccc(-c2cc(-c3ccccc3)no2)n1)Nc1ccc(Cl)cc1`: the IC50 (read-out: IC50) turned out to be 15 µM.

With `CC(C)c1ccc(NC(=O)CSc2nccc(-c3cccs3)n2)cc1`, the half-maximal inhibitory concentration (IC50) (read-out: IC50) worked out at 40 µM.

Turning to `O=C(CSc1nccc(-c2cc(-c3ccc(Cl)cc3Cl)no2)n1)Nc1ccc(C(F)(F)F)cc1`, the concentration for half-maximal inhibition (IC50) (read-out: IC50) was 15 µM.

As for `CCCCc1ccc(NC(=O)CSc2nc(O)c(C#N)c(C3CCCCC3)n2)c(C)c1`, the half-maximal inhibitory concentration (IC50) (read-out: IC50) was 200 µM.

Consider `O=C(CSc1nccc(-c2csc(-c3ccccc3)n2)n1)Nc1cc(Cl)cc(Cl)c1`, for which, where the note is “read-out: IC50”, the IC50 came out at 3 µM.

With `CC(Sc1nc(-c2ccccc2)c(C#N)c(=O)[nH]1)C(=O)Nc1ccc(Cl)cc1` (centres undefined), the IC50 (read-out: IC50) was 300 µM.

On to `Cc1cc(O)nc(SCC(=O)Nc2ccc(Oc3ccc(Cl)cc3)cc2)n1`, for which the 50% inhibitory concentration (IC50) (read-out: IC50) was determined as 200 µM.

Regarding `CCOc1ccc(N2C(=O)CC(Sc3nc(C)cc(C)n3)C2=O)cc1` (centres undefined), for the setting “read-out: IC50”, the IC50 came out at 300 µM.

`Cc1nc(SCC(=O)Nc2ccc([N+](=O)[O-])cc2)nc(O)c1C`: the IC50 was over 1000 µM (read-out: -Log IC50 (converted)) and over 1000 µM (read-out: IC50).

Consider `Cc1cc(O)nc(SCC(=O)Nc2cc(Cl)ccc2Oc2ccccc2)n1`, for which the IC50 (read-out: IC50) worked out at 100 µM.

With `N#Cc1c(-c2ccccc2)nc(SCC(=O)Nc2cccc(C(F)(F)F)c2)[nH]c1=O`, the half-maximal inhibitory concentration (IC50) (read-out: IC50) worked out at 200 µM.

On to `CSc1sc(-c2nc(C)cs2)c(C)c1-c1ccnc(SCC(=O)Nc2ccccc2Cl)n1`, for which the IC50 (read-out: IC50) came to 12 µM.

In the case of `O=C(CSc1nccc(-c2cc(-c3ccccc3Cl)no2)n1)Nc1ccc(Cl)cc1`, the 50% inhibitory concentration (IC50) (read-out: IC50) was 15 µM.

As for `Cc1nc(-c2nc(-c3ccnc(SCC(=O)Nc4ccc(Cl)cc4)n3)cs2)cs1`, the IC50 (read-out: IC50) stood at 14 µM.

For the compound `Cc1cc(C(F)(F)F)nc(SCC(=O)Nc2ccc(Cl)cc2F)n1`, the IC50 (read-out: IC50) stood at 500 µM.

Consider `COc1cccc(-c2nc(SCC(=O)Nc3ccc([N+](=O)[O-])cc3)[nH]c(=O)c2C#N)c1`, for which the IC50 (read-out: IC50) amounted to 300 µM.

Consider `CCCc1cc(O)nc(SCC(=O)Nc2ccc(Cl)cc2)n1`, for which the half-maximal inhibitory concentration (IC50) (read-out: IC50) was 30 µM.

Regarding `COc1ccc(-c2ccnc(SCC(=O)Nc3ccc(C(C)C)cc3)n2)cc1`, for the setting “read-out: IC50”, the IC50 stood at 400 µM.
